From PubChem
Rows were chosen to be rich in hits. Some 0.85% of all compounds tested hit in one or more screens of this group.
V1R ag counter – counter-screen for oxytocin receptor agonists: human V1a receptor agonists | CHO-V1R cells, Fluo-8 calcium fluorescence, agonist mode; 0% DMSO, 100% 3 nM vasopressin | activation, % at 3 µM | hit rate 0.25% among 320,000 | AID 2797;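 active = activation above the mean activation of all tested compounds plus 3 SD, per screening run, cut at about 20% in these data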;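 note: signal is peak over basal fluorescence ratio across a 100 second FLIPR read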
Target sequence (P37288 whole entry, looked up): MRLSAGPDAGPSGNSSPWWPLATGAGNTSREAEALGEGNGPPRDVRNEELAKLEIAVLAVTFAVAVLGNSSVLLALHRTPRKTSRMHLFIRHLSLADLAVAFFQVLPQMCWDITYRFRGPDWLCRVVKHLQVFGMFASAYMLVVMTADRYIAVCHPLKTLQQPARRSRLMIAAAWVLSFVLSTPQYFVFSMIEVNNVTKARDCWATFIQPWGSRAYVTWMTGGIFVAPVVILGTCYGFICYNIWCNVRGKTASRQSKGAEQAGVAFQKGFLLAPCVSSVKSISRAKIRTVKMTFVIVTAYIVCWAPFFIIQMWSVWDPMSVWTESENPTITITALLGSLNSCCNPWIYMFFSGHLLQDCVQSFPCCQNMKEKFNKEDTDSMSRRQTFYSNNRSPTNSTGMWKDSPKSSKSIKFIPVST
CRFR2-BP ag – CRF-BP/CRF-R2 complex agonism | HEK293 CRF-R2/CRF-BP, calcium dye fluorescence (FLIPR); percent of saturating CRF peptide response | activation, % at 13.2 µM | hit rate 0.46% among 350,000;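 active = activation of at least 50%, plus an integration ratio under a set limit after plate pattern correction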;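 note: plate controls were neutral control wells without compound for no effect and CRF at EC100 for full effect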
TRPML3 agonist – activates the human TRPML3 channel | Q8TDD5 | HEK293 TRPML3-YFP, Fluo-8 calcium fluorescence; 100% = the carbachol control signal | activation, % at 3 µM | hit rate 0.29% among 220,000 | AID 1448;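 active = activation above its plate's cutoff, the mean activation of the plate's test wells plus 3 SD, cut at about 12% in these data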;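 note: 0% = DMSO only wells and 100% = carbachol wells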
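Test system – HEK293 line with stable expression of human TRPML3-YFP channel · Control set – carbachol 87 µM final as high control (100%), DMSO as low control (0%) · Signal – Fluo-8 calcium dye fluorescence, ex 470-495, em 515-575 nm · Incubation – 1-h 37 °C dye load, 5-s basal, 120-s post-compound reads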
OXTR potentiator – potentiates the human oxytocin receptor response; P30559; CHO-OTR cells, Fluo-8 calcium fluorescence, potentiator mode; 0% = oxytocin EC15, 100% = EC100; activation, % at 3 µM; hit rate 0.061% among 320,000; AID 2445;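 active = activation above that plate's cutoff, the mean activation of tested compounds plus 3 SD, cut at about 6.6% in these data, passing the limit was not always enough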;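 note: 100% uses oxytocin at 75 nM as the full agonist control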
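Measured by – Fluo-8 calcium dye fluorescence · Test system – human OTR in CHO cells · Dosing – one concentration, 3.0 µM compound · Controls – EC15 oxytocin alone as 0%, 75 nM oxytocin as 100% · Evaluation – normalized max/min fluorescence ratio, % activation · Timing – 6 min pre-incubation, 100 s read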
zfTRPN1 agonist – zebrafish TRPN1 (NompC) channel agonism | HEK293 zebrafish TRPN1-YFP, Fluo-8 calcium fluorescence; 100% = response to 87 µM carbachol | activation, % at 3 µM | hit rate 0.18% among 220,000;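 active = activation above its plate's cutoff, the mean activation of test wells on that plate plus 3 SD, cut at about 19% in these data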;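 note: 0% = DMSO alone and 100% = 87 µM carbachol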
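Assay system: Zebrafish TRPN1-YFP in HEK293 cells | Incubation: Dye loading 1 h at 37 °C, then 30 min room temperature | Measured by: Kinetic Fluo-8 fluorescence, ex 470-495, em 515-575 nm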
OXTR ag – human OXTR agonism; hit rate 0.32% among 320,000; activation, % at 3 µM; CHO-OTR cells, Fluo-8 calcium fluorescence; normalized: DMSO 0%, oxytocin 100%; AID 2435; P30559;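 active = activation above the mean of all tested compounds plus 3 SD, cutoff set per screening run, cut at about 20% in these data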;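 note: peak over basal fluorescence ratio from a 100 s FLIPR kinetic read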
OXTR agonist cf – confirmation of human oxytocin receptor agonists | shares compounds with OXTR ag | hit rate 20% among 390 | CHO-OTR cells, Fluo-8 calcium fluorescence, agonist | activation, % at 3 µM;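 active = mean activation above about 20% derived from the earlier single-dose screen, limit read from the data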;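 note: peak over minimum fluorescence ratio per well during a 100 second FLIPR read; 0% = DMSO alone and 100% = oxytocin high control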
V1aR counter 3x – V1R agonism in triplicate, counter-screen for OXTR agonists; shares compounds with OXTR ag; CHO-V1R cells, Fluo-8 calcium fluorescence, agonist; activation, % at 3 µM; hit rate 10% among 390;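 active = mean activation over triplicate exceeds the hit threshold set in the earlier primary screen, cut at about 20% in these data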;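 note: peak over basal fluorescence ratio within a 100 second read; 0% = DMSO alone and 100% = 3 nM vasopressin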
* hit, by the source's call; . = not tested or not shown.

SMILES	V1R ag counter	CRFR2-BP ag	TRPML3 agonist	OXTR potentiator	zfTRPN1 agonist	OXTR ag	OXTR agonist cf	V1aR counter 3x
COc1ccccc1CCNCc1ccc(OC)c(OCc2ccccc2)c1	13	0	1	-11	3	22*	12	9
CCN1/C(=C/C(C)=C/c2sc3ccccc3[n+]2CC)Sc2ccccc21	15	1	3	-13	4	18	.	.
CC(=O)c1cccc(S(=O)(=O)NCCC(=O)NC2CCCCCC2)c1	0	-1	.	4	.	-1	.	.
CC(C)OC(=O)c1sc2nc(-c3ccccc3)ccc2c1N	0	0	0	-2	1	-1	.	.
CC12CCC(=O)N1C(C(=O)Nc1cc(C(F)(F)F)ccc1N1CCCCC1)CS2 (configuration not stated)	-2	2	.	-8	.	-2	.	.
CCCN1C=CC(=CC=C(C#N)C#N)C=C1	14	94*	1	-8	2	21*	23*	36*
CCN(CC)c1nc(Nc2ccc([N+](=O)[O-])cc2)nc(N(CC)CC)n1	0	4	.	-6	.	0	.	.
COc1ccc(C(CCN2CCCC(C)C2)c2c(OC)cc(OC)c3c(-c4ccccc4)cc(=O)oc23)cc1 (configuration not stated)	16	48	.	-12	.	22*	2	3
CC12CCC(C(=O)N(CC(=O)O)C1=O)C2(C)C (configuration not stated)	1	2	1	-9	1	-1	.	.
COC(=O)c1sc(NC(=S)NC(=O)c2ccccc2C)nc1C	10	56*	0	-26	0	28*	33*	39*
O=C1c2ccccc2S(=O)(=O)c2cc(N3CCC4(CC3)OCCO4)ccc21	4	14	.	-7	.	6	.	.
CCCc1ccc(Oc2c(-c3ccc(O)c(C)c3O)n[nH]c2C)cc1	16	5	2	-6	10	20*	22*	13
CNc1nnc(SCC(=O)c2cc(C)n(C3CC3)c2C)s1	1	0	.	-1	.	-1	.	.
Cc1nc(SCC(=O)Nc2c(C)nn(C)c2C)c2cnn(-c3ccccc3)c2n1	6	-2	0	-17	1	23*	7	8
C1=C(CCNc2ncnc3c2[nH]c2ccccc23)CCCC1	8	34	8	-8	21*	21*	16	14
COc1cc(CNCC(O)c2ccccc2)ccc1OCc1ccc(Cl)nc1 (configuration not stated)	9	4	1	-12	2	20*	10	3
COP(=O)(OC)c1nc(-c2ccc(C)cc2)oc1N1CCCCC1	-1	-2	.	0	.	-2	.	.
O=C(NCc1ccco1)c1cccc2c1C(=O)c1ccc(/C=C/c3ccccc3)cc1S2(=O)=O	3	2	.	-2	.	3	.	.
COc1ccc(N2C(=O)CC(NNC(=O)c3cccnc3)C2=O)cc1 (configuration not stated)	0	-1	1	0	2	1	.	.
Cn1c(=O)c(C(=O)NNC(=O)c2ccccc2F)c(O)c2ccccc21	6	51*	.	-11	.	20*	12	10
Cc1ccc(C(OCC(O)CNC(CO)C(O)c2ccc([N+](=O)[O-])cc2)c2ccccc2)cc1 (configuration not stated)	6	1	.	-8	.	7	.	.
COc1cc(N=c2ssnc2Cl)cc(OC)c1	0	4	0	-3	0	0	.	.
Cc1cc(OCCOCCNCc2ccccc2)ccc1C(C)C	11	5	.	-15	.	22*	3	1
N=c1n(CC(=O)c2ccc(Br)s2)c2ccccc2n1Cc1ccccc1	19	4	2	-23	2	23*	22*	13
OC(CNCC1CCCO1)Cn1c2ccc(Cl)cc2c2cc(Cl)ccc21 (configuration not stated)	3	-2	1	-16	2	33*	14	5
SMILES	V1R ag counter	CRFR2-BP ag	TRPML3 agonist	OXTR potentiator	zfTRPN1 agonist	OXTR ag	OXTR agonist cf	V1aR counter 3x
COc1cccc(CC(=O)Nc2ccc3c(c2)OC2(CCCC2)O3)c1	0	-1	.	-4	.	-2	.	.
COc1ccc([N+](=O)[O-])cc1NCC(=O)Nc1cccc(S(=O)(=O)N2CCCC2)c1	.	-1	.	.	.	.	.	.
C=CCn1c(SCCCC)nc(O)cc1=O	3	-2	0	-9	1	33*	1	0
COc1ccc(-n2c(=O)c(CCC(=O)N3CCN(c4cccc(OC)c4)CC3)nc3ccccc32)cc1	.	2	.	.	.	.	.	.
Cc1cc(/C=C2\C(=N)N3N=C(C(C)C)SC3=NC2=O)c(C)n1-c1ccccc1	1	9	1	-14	-1	-1	.	.
Cc1cccc(OCCCn2c(CO)nc3ccccc32)c1	3	-1	0	-3	1	3	.	.
COc1cc(CNCCc2ccccc2)ccc1OCc1ccc(Cl)nc1	7	10	0	-10	1	15	.	.
COC(=O)C1=C(C)N(Cc2ccccc2)C(=NCc2cc(OC)c(OC)c(OC)c2)N[C@H]1c1cccc(F)c1	0	3	.	-8	.	21*	2	0
CCc1ccc2[nH]c(C(=O)Nc3ccc(Br)c(C)n3)cc2c1	.	-2	.	.	.	.	.	.
Cc1nc2c(sc3nc(N4CCOCC4)c4c(c32)CC(C)(C)OC4)c(-c2ccc(Cl)cc2)c1C(=O)O	0	8	1	-14	1	-1	.	.
Nc1nc2ccccc2n1Cc1ccc(Cl)c(Cl)c1	13	-1	.	-24	.	25*	6	4
CCCCCCCCCCOC(=O)Cn1c(COc2cccc(C)c2)[n+](C)c2ccccc21	13	4	.	-18	.	45*	34*	23*
O=[N+]([O-])c1cc([N+](=O)[O-])c(Oc2cccnc2Br)cc1NN1CCCCC1	0	-3	.	0	.	-2	.	.
CC(C)(CNC(=O)c1ccc(S(=O)(=O)Nc2ccc(Cl)cc2)cc1)N1CCOCC1	15	26	.	-12	.	21*	10	6
COc1cccc(CNCCc2c[nH]c3ccccc23)c1OCc1ccccc1	15	2	0	-16	-2	29*	17	16
CC(C)Cn1c(N)c(C(=O)COC(=O)c2ccc3c(c2)OCCO3)c(=O)n(C)c1=O	13	0	1	-24	6	20*	9	9
